SKKanGAS inh: inhibitors of SKKanGAS S. pyogenes growth in kanamycin (SK-promoter or general growth effect) | AID 1662 | BacTiter-Glo, 6 h | actives 1.3% (n = 300,000) | inhibition, % at 7.5 µM;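 active means mean replicate score, as percent of positive control median, at least 50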;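 further: strain carries kanamycin resistance gene driven by streptokinase promoter and grows in 40 µg/ml kanamycin; loss of luminescence reflects streptokinase promoter inhibition or plain growth inhibition; 0% = median of DMSO wells and 100% = positive control at its reference dose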
Beta cell apopt: blocks beta cell apoptosis; INS-1E cytokine-induced death, ATP luminescence, 48 h; percent of positive-control rescue, neutral wells zero; protection from apoptosis, % (no concentration beside the values); actives 0.8% (n = 300,000);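 active means Every replicate reaches about 75%, or at least half do and their mean reaches it too, limit read from the data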;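 further: 0% = cytokine-treated negative control wells and 100% = positive control rescue; higher means more ATP so stronger rescue from cytokine killing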
Lmaj promast: reduces viability of Leishmania major promastigotes; resazurin fluorescence viability; inhibition, % at 10 µM; actives 9% (n = 200,000); AID 1063; in the data active means inhibition above about 50%;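 further: promastigotes grown with compound for 44 hours at 28 °C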
CSC inhib: cancer stem cell inhibition | AID 2717 | inhibition, % at 7.5 µM | cancer stem cell-like cells viability, luminescence | actives 1.1% (n = 300,000); in the data active means inhibition above about 75%; tested in HMLE shEcad cells
Mdm2-MdmX inh: inhibitors of human Mdm2/MdmX interaction. SaOS-2 split-luciferase Mdm2/MdmX complementation, luminescence. inhibition, % at 8 µM. actives 3% (n = 330,000). AID 485346;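 active means inhibition of at least 50% at 8 µM in the primary screen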
Target sequence (O15151 whole entry, looked up): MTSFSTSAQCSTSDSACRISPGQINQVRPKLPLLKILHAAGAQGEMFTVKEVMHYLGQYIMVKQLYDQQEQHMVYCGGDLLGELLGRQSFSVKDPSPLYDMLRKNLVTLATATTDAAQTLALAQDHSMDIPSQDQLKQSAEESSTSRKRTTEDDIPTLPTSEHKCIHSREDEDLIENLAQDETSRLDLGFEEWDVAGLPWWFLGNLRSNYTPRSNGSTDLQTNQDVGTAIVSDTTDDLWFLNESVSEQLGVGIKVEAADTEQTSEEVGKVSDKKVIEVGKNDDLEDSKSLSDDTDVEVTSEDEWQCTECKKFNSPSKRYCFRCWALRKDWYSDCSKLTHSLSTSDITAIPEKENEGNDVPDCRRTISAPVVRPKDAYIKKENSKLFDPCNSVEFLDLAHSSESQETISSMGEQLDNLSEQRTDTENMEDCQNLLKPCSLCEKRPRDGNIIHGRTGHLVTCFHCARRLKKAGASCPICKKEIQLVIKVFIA
Target sequence (Q00987 whole entry, looked up): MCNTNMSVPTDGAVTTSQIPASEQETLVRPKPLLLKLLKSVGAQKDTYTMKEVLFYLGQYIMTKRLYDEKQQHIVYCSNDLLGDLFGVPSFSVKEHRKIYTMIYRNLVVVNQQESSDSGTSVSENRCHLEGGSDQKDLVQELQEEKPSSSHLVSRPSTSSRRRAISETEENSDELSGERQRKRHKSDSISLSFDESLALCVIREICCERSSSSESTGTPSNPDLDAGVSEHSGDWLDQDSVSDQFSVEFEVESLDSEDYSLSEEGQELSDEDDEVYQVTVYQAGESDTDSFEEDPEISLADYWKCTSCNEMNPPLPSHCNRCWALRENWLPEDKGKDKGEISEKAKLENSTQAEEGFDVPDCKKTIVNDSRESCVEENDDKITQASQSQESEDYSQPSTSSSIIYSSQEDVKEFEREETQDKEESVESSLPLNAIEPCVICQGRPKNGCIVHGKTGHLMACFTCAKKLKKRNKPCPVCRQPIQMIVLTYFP
T cruzi inh: T. cruzi replication inhibition | T. cruzi beta-gal in NIH3T3, luminescence, 90 h | inhibition, % (concentration not given with the values) | actives 1.4% (n = 300,000) | AID 1885;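 active means mean inhibition across valid replicates above about 55%, limit read from the data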;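 further: signal also drops with host cell toxicity which is not excluded here; 0% = plate median of DMSO wells and 100% = zero luminescence signal; higher percent means less beta-gal luminescence so fewer parasites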
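assay system = mouse NIH/3T3 fibroblasts infected with β-gal-expressing T. cruzi Tulahuen C4 | input = 5,000 NIH/3T3 host cells per well | buffer or medium = DMEM plus 2% FBS | timing = 3 h host attachment, then at least 90 h co-culture | measured by = GalScreen luminescence, 60 min | evaluation = luminescence reflecting intracellular parasite burden, expressed as percent inhibition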
Mdm2 MdmX conf: human Mdm2/MdmX binding inhibition, confirmed; AID 489028; shares compounds with Mdm2-MdmX inh; actives 55% (n = 10,000); inhibition, % at 8 µM; luminescent assay; in the data active means inhibition above about 40%
Full FLuc ctr: counter-screen for Mdm2/MdmX inhibitors: full-length luciferase; shares compounds with Mdm2-MdmX inh; SaOS-2 full-length luciferase counterscreen, luminescence; inhibition, % at 8 µM; actives 77% (n = 6,200); AID 504607;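 active means mean inhibition at 8 µM reaching about 37%, which flags the compound as non-specific, limit read from the data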;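 further: p53-null SaOS-2 cells with luciferase driven by a doxycycline-inducible promoter; compound on cells about two nights before reading with doxycycline added after day one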
* = called active by the depositor; ? = inconclusive; . = not tested or not shown. An excerpt weighted towards active compounds, which were near 9.4% of everything screened.

SMILES	SKKanGAS inh	Beta cell apopt	Lmaj promast	CSC inhib	Mdm2-MdmX inh	T cruzi inh	Mdm2 MdmX conf	Full FLuc ctr
O=C(COC(=O)C1=COCCO1)Nc1ccc(OC(F)F)cc1	2.5	-8.2	-2.7	-8.2	4.5	-10.3	.	.
CC(=O)OC[C@]12CC[C@H]3[C@@](C)(CC[C@H]4C(C)(C)CCC[C@]34C)[C@@H]1C[C@H](C1=CC(=O)O[C@H]1OC(C)=O)O2	.	9.5	.	106.7*	90.7*	.	23.1	.
CC(=O)Nc1cc2ccccc2oc1=O	1.0	-1.4	-2.0	11.9	13.8	-0.9	.	.
O=S(=O)(Nc1nc2ccccc2nc1Nc1ccc(N2CCOCC2)cc1)c1cc(Cl)ccc1Cl	40.9	84.3*	1.9	86.2*	68.4*	50.1	29.6	73.2*
CCN(CC)c1ccc(/C=N/Nc2nc3ccccc3[nH]2)c(O)c1	94.1*	122.1*	100.3*	101.1*	58.5*	59.0*	74.2*	39.6*
O=C(O)/C=C/C(=O)c1ccc2c(c1)CCc1ccccc1-2	39.1	-44.3	.	55.3	66.9*	-19.1	25.8	.
CCOc1ccc2nc(N(CCN(C)C)C(=O)/C=C/c3cccs3)sc2c1	-2.0	-2.5	.	5.6	64.6*	21.7	30.9	.
CCN(CC)CCOC(=O)c1ccc(NC(=O)c2cn(-c3ccccc3)nc2-c2cccs2)cc1	.	.	22.4	.	50.4*	.	38.9	101.0*
CN(CC(=O)Nc1ccccc1Cl)C(=O)c1cc(C2CC2)nn1-c1ccccc1	.	-3.4	.	.	-22.2	.	.	.
C/C(CCN1CCc2nc(-c3ccccc3)c(-c3ccccc3)cc2C1)=N\O[C@H](C)c1cn([C@H](CO)Cc2ccccc2)nn1	3.3	-11.4	3.1	-14.5	10.8	30.7	.	.
CC1=CC(=Nc2c(C)n(C)n(-c3ccccc3)c2=O)C=CC1=O	9.7	3.8	.	10.5	69.0*	-3.9	7.5	.
Cc1c(C(=O)N/N=C/c2c(O)ccc3ccccc23)nnn1-c1nonc1N	?	85.7*	.	.	67.2*	27.2	81.2*	52.2*
CCOC(=O)C1=C(C)OC(N)=C(C(=O)OCC)C1c1ccncc1 (stereo not given)	-0.5	1.8	30.8	-2.3	10.0	-0.2	.	.
CCc1cc(=O)oc2c(C)c(OCC(=O)NCCCn3ccnc3)ccc12	-1.7	1.3	.	22.3	0.9	-6.3	.	.
COc1ccc(C(=O)CCN2CCN(c3ccccc3OC)CC2)cc1	-5.0	-0.6	16.0	16.1	-31.4	27.3	.	.
COc1ccc(-c2cc(C(=O)N(C)Cc3nc4ccccc4c(=O)[nH]3)c3ccccc3n2)cc1OC	.	12.1	.	22.6	52.2*	.	11.8	.
Cc1cc(C)n(-c2cc(N3CCN(S(=O)(=O)c4ccc(Br)cc4)CC3)ccc2[N+](=O)[O-])n1	1.9	8.0	28.9	-0.9	23.0	4.2	.	.
CC(=O)CSc1nnc2c3ccccc3nc(C(C)(C)C)n12	-3.7	-6.0	36.7	-12.8	15.3	-1.6	.	.
O=C(CSc1nnc(-c2cccs2)n1-c1ccccc1)Nc1ccccc1	-1.3	-4.4	0.3	-20.7	69.5*	16.7	7.5	.
FC(F)(F)c1cnc(NNC(=S)Nc2ccccc2Cl)c(Cl)c1	3.6	111.9*	-5.6	48.5	86.3*	-11.4	22.5	.
Cc1nn(-c2ccc(Cl)cc2)c(=O)c2c(C)noc12	3.0	-0.9	.	-5.1	4.3	-4.6	.	.
CC(C)(C)c1ccccc1OCC(=O)Nc1ncn[nH]1	-5.7	-5.4	2.5	9.3	13.0	-6.2	.	.
CCOc1ccc(N2CC(C(=O)NCCc3c[nH]c4ccc(C)cc34)CC2=O)cc1 (stereo not given)	3.8	3.5	.	-12.4	4.2	24.6	.	.
COc1cc(C2C(C#N)=C(N)Oc3c2ccc2ccccc32)ccc1OCC(=O)Nc1ccccc1C (stereo not given)	27.3	-9.3	23.4	39.9	24.0	7.6	.	.
COc1cc2c(c(OC)c1OC)-c1ccc(OC)c(=O)cc1[C@@H](NC(C)=O)CC2	-3.4	38.1	.	49.0	73.3*	22.0	40.8*	97.7*

Screening results from PubChem BioAssay.
